≈ marks a conversion by molar mass, not a printed value. Calls of active or inactive are those of the source. The rule behind the calls is not given here.
Legend:
Enterococcus faecalis [1] = assay: Antibacterial activity against vancomycin resistant Enterococcus faecalis NCTC12204 measured after overnight incubation by microbroth dilution method; assay type: functional
Outline: (§1)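 Microbroth dilution: DMSO stocks diluted in water, 2-fold series. Overnight TSB cultures back-diluted to OD 0.01 and mixed 1:1 with compound. Incubated overnight at 37 °C; MIC taken as lowest concentration without visible growth (<0.1 OD600). Run in duplicate; matching DMSO levels checked for effect on growth.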

Enterococcus faecalis [2] = assay: Antibacterial activity against vancomycin resistant Enterococcus faecalis NCTC12201 measured after overnight incubation by microbroth dilution method; assay type: functional; outline: as §1
Enterococcus faecalis [3] = assay: Antibacterial activity against vancomycin sensitive Enterococcus faecalis NCTC775 measured after overnight incubation by microbroth dilution method; assay type: functional; outline: as §1
Staphylococcus aureus [4] = assay: Antibacterial activity against methicillin-resistant Staphylococcus aureus EMRSA15 measured after overnight incubation by microbroth dilution method; assay type: functional; outline: as §1
Staphylococcus aureus [5] = assay: Antibacterial activity against methicillin-sensitive Staphylococcus aureus ATCC 9144 measured after overnight incubation by microbroth dilution method; assay type: functional; outline: as §1
Staphylococcus aureus [6] = assay: Antibacterial activity against methicillin-resistant Staphylococcus aureus MRSA252 measured after overnight incubation by microbroth dilution method; assay type: functional; outline: as §1
Staphylococcus aureus [7] = assay: Antibacterial activity against methicillin sensitive Staphylococcus aureus NCTC 6571 measured after overnight incubation by microbroth dilution method; assay type: functional; outline: as §1
Staphylococcus aureus [8] = assay: Antibacterial activity against methicillin resistant Staphylococcus aureus NCTC13616 measured after overnight incubation by microbroth dilution method; assay type: functional; outline: as §1
Staphylococcus aureus [9] = assay: Antibacterial activity against methicillin resistant Staphylococcus aureus NCTC13277 measured after overnight incubation by microbroth dilution method; assay type: functional; outline: as §1
Klebsiella pneumoniae [10] = assay: Antibacterial activity against Klebsiella pneumoniae NCTC13368 measured after overnight incubation by microbroth dilution method; assay type: functional
Outline: (§2)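 Microbroth dilution MIC. Compound DMSO stocks were diluted in water as a 2-fold series. Overnight TSB cultures were back-diluted to OD 0.01 and mixed 1:1 with compound. Plates were incubated overnight at 37 °C. MIC was the lowest concentration without visible growth (<0.1 OD600), run in duplicate.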

Klebsiella pneumoniae [11] = assay: Antibacterial activity against Klebsiella pneumoniae M6 measured after overnight incubation by microbroth dilution method; assay type: functional; outline: as §2
Acinetobacter baumannii [12] = assay: Antibacterial activity against Acinetobacter baumannii AYE measured after overnight incubation by microbroth dilution method; assay type: functional; outline: as §2
Acinetobacter baumannii [13] = assay: Antibacterial activity against Acinetobacter baumannii ATCC 17978 measured after overnight incubation by microbroth dilution method; assay type: functional; outline: as §2
Pseudomonas aeruginosa [14] = assay: Antibacterial activity against Pseudomonas aeruginosa PAO1 measured after overnight incubation by microbroth dilution method; assay type: functional; outline: as §2
Pseudomonas aeruginosa [15] = assay: Antibacterial activity against Pseudomonas aeruginosa NCTC13437 measured after overnight incubation by microbroth dilution method; assay type: functional; outline: as §2
Escherichia coli [16] = assay: Antibacterial activity against Escherichia coli NCTC12923 measured after overnight incubation by microbroth dilution method; assay type: functional; outline: as §2
Klebsiella pneumoniae [17] = assay: Antibacterial activity against Klebsiella pneumoniae NCTC13368 measured after overnight incubation in presence of polymyxin B nonapeptide by microbroth dilution method; assay type: functional
Klebsiella pneumoniae [18] = assay: Antibacterial activity against Klebsiella pneumoniae M6 measured after overnight incubation in presence of polymyxin B nonapeptide by microbroth dilution method; assay type: functional
Acinetobacter baumannii [19] = assay: Antibacterial activity against Acinetobacter baumannii AYE measured after overnight incubation in presence of polymyxin B nonapeptide by microbroth dilution method; assay type: functional
Acinetobacter baumannii [20] = assay: Antibacterial activity against Acinetobacter baumannii ATCC 17978 measured after overnight incubation in presence of polymyxin B nonapeptide by microbroth dilution method; assay type: functional
Pseudomonas aeruginosa [21] = assay: Antibacterial activity against Pseudomonas aeruginosa PAO1 measured after overnight incubation in presence of polymyxin B nonapeptide by microbroth dilution method; assay type: functional
Pseudomonas aeruginosa [22] = assay: Antibacterial activity against Pseudomonas aeruginosa NCTC13437 measured after overnight incubation in presence of polymyxin B nonapeptide by microbroth dilution method; assay type: functional
HEK293 = assay: Cytotoxicity again human HEK293 cells measured after 24 hrs by XTT assay; assay type: cell-based; details: HEK293, 24 h
Outline: (§3)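 Cells were grown in EMEM with glutamine, 10% FBS and non-essential amino acids at 37 °C, 10% CO2. Seeding was 1 x 10^5 cells/mL (HEK293) or 4 x 10^4 cells/mL (HeLa), then 24 h adherence. Doubling compound dilutions were applied for 24 h. XTT/PMS was added for 4 h in the dark, with absorbance read at 450 nm. Untreated cells were the 100% control and water-treated cells the 0% control; IC50 was fitted.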

HeLa = assay: Cytotoxicity again human HeLa cells measured after 24 hrs by XTT assay; assay type: cell-based; outline: as §3
Escherichia coli [23] = assay: Antibacterial activity against Escherichia coli NCTC12923 measured after overnight incubation in presence of polymyxin B nonapeptide by microbroth dilution method; assay type: functional
Klebsiella pneumoniae [24] = assay: Antibacterial activity against Klebsiella pneumoniae NCTC13368 measured after overnight incubation in presence of phenylalanine arginine beta-naphthylamide by microbroth dilution method; assay type: functional; outline: as §2
Klebsiella pneumoniae [25] = assay: Antibacterial activity against Klebsiella pneumoniae M6 measured after overnight incubation in presence of phenylalanine arginine beta-naphthylamide by microbroth dilution method; assay type: functional; outline: as §2
Acinetobacter baumannii [26] = assay: Antibacterial activity against Acinetobacter baumannii AYE measured after overnight incubation in presence of phenylalanine arginine beta-naphthylamide by microbroth dilution method; assay type: functional; outline: as §2
Acinetobacter baumannii [27] = assay: Antibacterial activity against Acinetobacter baumannii ATCC 17978 measured after overnight incubation in presence of phenylalanine arginine beta-naphthylamide by microbroth dilution method; assay type: functional; outline: as §2
Pseudomonas aeruginosa [28] = assay: Antibacterial activity against Pseudomonas aeruginosa PAO1 measured after overnight incubation in presence of phenylalanine arginine beta-naphthylamide by microbroth dilution method; assay type: functional; outline: as §2
Pseudomonas aeruginosa [29] = assay: Antibacterial activity against Pseudomonas aeruginosa NCTC13437 measured after overnight incubation in presence of phenylalanine arginine beta-naphthylamide by microbroth dilution method; assay type: functional; outline: as §2
Escherichia coli [30] = assay: Antibacterial activity against Escherichia coli NCTC12923 measured after overnight incubation in presence of phenylalanine arginine beta-naphthylamide by microbroth dilution method; assay type: functional; outline: as §2
[31] = Inhibition of Staphylococcus aureus DNA gyrase subunit A2B2 using relaxed pBR322 DNA as substrate measured after 30 mins in presence of ATP by ethidium bromide-based gel electrophoresis
Outline: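 Supercoiling assay with S. aureus wild-type or S84L gyrase and relaxed pBR322, with or without varying compound, at 37 °C for 30 min. The reaction was stopped with STEB and extracted with chloroform:isoamyl alcohol (24:1). The aqueous phase was run on a 1% agarose gel and the supercoiled band quantified. IC50 came from at least three independent replicates.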

DNA gyrase = DNA gyrase (Staphylococcus aureus, UniProt P0A0K8+P20831, S84L); assay: Inhibition of Staphylococcus aureus DNA gyrase S84L mutant; assay type: protein-complex assay
Staphylococcus aureus [32] = assay: Antibacterial activity against Staphylococcus aureus NCTC13616 assessed as generation of drug resistance at 2 times MIC measured after 48 hrs by agar-based microbroth dilution method; assay type: functional
Outline: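 Agar method: exponentially growing bacteria, in known numbers, plated on agar with doubling compound concentrations at and above the MIC; incubated 48 hours. Colonies growing above the MIC were picked and re-tested by microbroth MIC for raised resistance. Resistance frequency reported at 2xMIC.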

Enterococcus faecalis [33] = assay: Bacteriostatic activity against vancomycin resistant Enterococcus feacalis NCTC12204 at 4 times MIC measured at 0 to 24 hrs by time kill assay
Staphylococcus aureus [34] = assay: Bacteriostatic activity against methicillin resistant Staphylococcus aureus NCTC13616 at 4 times MIC measured at 0 to 24 hrs by time kill assay
Enterococcus faecium = assay: Antibacterial activity against Enterococcus faecium NCTC12204 assessed as generation of drug resistance at 2 times MIC measured after 48 hrs by agar-based microbroth dilution method

Cc1cc(CN2CCN(C3CC4CCC3C4)CC2)c(C)n1-c1ccc(Cl)cc1 (stereo not given)
MIC (Enterococcus faecalis [1]): 32 mg/L (≈ 80.4 µM)
MIC (Enterococcus faecalis [2]): 32 mg/L (≈ 80.4 µM)
MIC (Enterococcus faecalis [3]): 64 mg/L (≈ 161 µM)
MIC (Staphylococcus aureus [4]): 64 mg/L (≈ 161 µM)
MIC (Staphylococcus aureus [5]): 64 mg/L (≈ 161 µM)
MIC (Staphylococcus aureus [6]): 64 mg/L (≈ 161 µM)

Cc1cccc(-n2c(C)cc(CN3CCN(C4C5CC6CC(C5)CC4C6)CC3)c2C)c1 (stereo not given)
MIC (Enterococcus faecalis [1]): 64 mg/L (≈ 153 µM)
MIC (Enterococcus faecalis [2]): 64 mg/L (≈ 153 µM)
MIC (Enterococcus faecalis [3]): 64 mg/L (≈ 153 µM)
MIC (Staphylococcus aureus [4]): 64 mg/L (≈ 153 µM)
MIC (Staphylococcus aureus [5]): 64 mg/L (≈ 153 µM)
MIC (Staphylococcus aureus [6]): 64 mg/L (≈ 153 µM)

Cc1cc(CNCCc2ccccc2)c(C)n1-c1ccc(Cl)cc1
MIC (Enterococcus faecalis [1]): 8 mg/L (≈ 23.6 µM)
MIC (Enterococcus faecalis [2]): 16 mg/L (≈ 47.2 µM)
MIC (Enterococcus faecalis [3]): 32 mg/L (≈ 94.4 µM)
MIC (Staphylococcus aureus [4]): 32 mg/L (≈ 94.4 µM)
MIC (Staphylococcus aureus [5]): 32 mg/L (≈ 94.4 µM)
MIC (Staphylococcus aureus [6]): 32 mg/L (≈ 94.4 µM)

Cc1cc(CNCc2ccccc2)c(C)n1-c1ccc(F)cc1
MIC (Enterococcus faecalis [1]): 32 mg/L (≈ 104 µM)
MIC (Enterococcus faecalis [2]): 64 mg/L (≈ 208 µM)
MIC (Enterococcus faecalis [3]): 64 mg/L (≈ 208 µM)
MIC (Staphylococcus aureus [4]): > 128 mg/L
MIC (Staphylococcus aureus [5]): > 128 mg/L
MIC (Staphylococcus aureus [6]): 64 mg/L (≈ 208 µM)

Cc1c(CNC2CCCCC2)cc(-c2ccc(Cl)cc2)n1-c1ccc(Cl)cc1
MIC (Enterococcus faecalis [1]): 2 mg/L (≈ 4.84 µM)
MIC (Enterococcus faecalis [2]): 4 mg/L (≈ 9.68 µM)
MIC (Staphylococcus aureus [7]): 4 mg/L (≈ 9.68 µM)
MIC (Staphylococcus aureus [8]): 4 mg/L (≈ 9.68 µM)
MIC (Staphylococcus aureus [9]): 4 mg/L (≈ 9.68 µM)
MIC (Enterococcus faecalis [3]): 4 mg/L (≈ 9.68 µM)
MIC (Klebsiella pneumoniae [10]): > 128 mg/L
MIC (Klebsiella pneumoniae [11]): > 128 mg/L
MIC (Acinetobacter baumannii [12]): 128 mg/L (≈ 310 µM)
MIC (Acinetobacter baumannii [13]): 64 mg/L (≈ 155 µM)
MIC (Pseudomonas aeruginosa [14]): > 128 mg/L
MIC (Pseudomonas aeruginosa [15]): > 128 mg/L
MIC (Escherichia coli [16]): > 128 mg/L
MIC (Klebsiella pneumoniae [17]): > 128 mg/L
MIC (Klebsiella pneumoniae [18]): 64 mg/L
MIC (Acinetobacter baumannii [19]): 8 mg/L
MIC (Acinetobacter baumannii [20]): 4 mg/L
MIC (Pseudomonas aeruginosa [21]): > 128 mg/L
MIC (Pseudomonas aeruginosa [22]): 32 mg/L

Cc1c(CNC2CCCCCC2)cc(-c2ccc(Cl)cc2)n1-c1ccc(C(C)C)cc1
MIC (Enterococcus faecalis [1]): 2 mg/L (≈ 4.6 µM)
MIC (Enterococcus faecalis [2]): 2 mg/L (≈ 4.6 µM)
MIC (Staphylococcus aureus [7]): 4 mg/L (≈ 9.19 µM)
MIC (Staphylococcus aureus [8]): 4 mg/L (≈ 9.19 µM)
MIC (Staphylococcus aureus [9]): 4 mg/L (≈ 9.19 µM)
MIC (Enterococcus faecalis [3]): 2 mg/L (≈ 4.6 µM)
MIC (Klebsiella pneumoniae [10]): > 128 mg/L
MIC (Klebsiella pneumoniae [11]): > 128 mg/L
MIC (Acinetobacter baumannii [12]): > 128 mg/L
MIC (Acinetobacter baumannii [13]): 32 mg/L (≈ 73.6 µM)
MIC (Pseudomonas aeruginosa [14]): > 128 mg/L
MIC (Pseudomonas aeruginosa [15]): > 128 mg/L
MIC (Escherichia coli [16]): > 128 mg/L
IC50 (HEK293): 1.95 to 2.83 mg/L (≈ 4.48 to 6.5 µM)
IC50 (HeLa): 1.95 to 2.83 mg/L (≈ 4.48 to 6.5 µM)
MIC (Klebsiella pneumoniae [17]): > 128 mg/L
MIC (Klebsiella pneumoniae [18]): > 128 mg/L
MIC (Acinetobacter baumannii [19]): 4 mg/L
MIC (Acinetobacter baumannii [20]): 2 mg/L
MIC (Pseudomonas aeruginosa [21]): 16 mg/L
MIC (Pseudomonas aeruginosa [22]): 16 mg/L
MIC (Escherichia coli [23]): 2 mg/L
MIC (Klebsiella pneumoniae [24]): > 128 mg/L
MIC (Klebsiella pneumoniae [25]): > 128 mg/L
MIC (Acinetobacter baumannii [26]): 4 mg/L
MIC (Acinetobacter baumannii [27]): 4 mg/L
MIC (Pseudomonas aeruginosa [28]): 128 mg/L
MIC (Pseudomonas aeruginosa [29]): > 128 mg/L
MIC (Escherichia coli [30]): 8 mg/L
IC50 [31]: 15.49 mg/L
IC50 (DNA gyrase): 43.7 µM
Activity (Staphylococcus aureus [32]): <7.6e-08
Activity (Enterococcus faecalis [33]): Active
Activity (Staphylococcus aureus [34]): Active
Activity (Enterococcus faecium): <9.4e-08

Cc1cc(CNC2C3CC4CC(C3)CC2C4)c(C)n1-c1ccc(Cl)cc1 (stereo not given)
MIC (Enterococcus faecalis [1]): 64 mg/L (≈ 173 µM)
MIC (Enterococcus faecalis [2]): 128 mg/L (≈ 347 µM)
MIC (Enterococcus faecalis [3]): 128 mg/L (≈ 347 µM)
MIC (Staphylococcus aureus [4]): > 128 mg/L
MIC (Staphylococcus aureus [5]): 128 mg/L (≈ 347 µM)
MIC (Staphylococcus aureus [6]): 128 mg/L (≈ 347 µM)

Cc1cc(CN2CCN(C3CCCCC3)CC2)c(C)n1-c1ccc(Cl)cc1
MIC (Enterococcus faecalis [1]): 128 mg/L (≈ 332 µM)
MIC (Enterococcus faecalis [2]): 128 mg/L (≈ 332 µM)
MIC (Enterococcus faecalis [3]): 128 mg/L (≈ 332 µM)
MIC (Staphylococcus aureus [4]): > 128 mg/L
MIC (Staphylococcus aureus [5]): 128 mg/L (≈ 332 µM)
MIC (Staphylococcus aureus [6]): > 128 mg/L
